Results as given in ChEMBL document CHEMBL1133729, “Design, synthesis, and structure-activity relationships of phthalimide-phenylpiperazines: a novel series of potent and selective alpha(1)(a)-adrenergic receptor antagonists” (J Med Chem, 2000).

biological target: T1, Alpha-1D adrenergic receptor (Homo sapiens, UniProt P25100); assay: Binding affinity towards cloned human alpha-1D adrenergic receptor was determined using [125]-HEAT as radioligand
T1 sequence (P25100 whole entry): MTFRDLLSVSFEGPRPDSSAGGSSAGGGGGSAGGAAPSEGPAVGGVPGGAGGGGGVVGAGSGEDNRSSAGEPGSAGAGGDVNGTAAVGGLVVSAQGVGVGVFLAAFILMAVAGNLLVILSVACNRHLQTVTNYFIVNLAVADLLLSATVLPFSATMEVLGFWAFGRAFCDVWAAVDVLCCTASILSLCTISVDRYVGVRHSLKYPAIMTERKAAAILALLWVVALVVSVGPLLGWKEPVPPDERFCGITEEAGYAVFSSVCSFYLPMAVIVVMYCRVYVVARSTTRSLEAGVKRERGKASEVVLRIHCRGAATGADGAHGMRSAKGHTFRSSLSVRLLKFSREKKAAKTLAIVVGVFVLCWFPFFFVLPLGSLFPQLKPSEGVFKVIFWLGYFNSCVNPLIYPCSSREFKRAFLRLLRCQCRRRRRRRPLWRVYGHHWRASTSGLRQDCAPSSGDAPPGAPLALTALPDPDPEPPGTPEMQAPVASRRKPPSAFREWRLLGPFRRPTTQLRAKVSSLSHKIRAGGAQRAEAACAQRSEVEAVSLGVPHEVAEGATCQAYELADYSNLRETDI
Method in brief: (§1)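 Human α1a, α1b and α1d cDNAs transiently expressed in COS-1 cells (DEAE-dextran); membranes harvested 72 h post-transfection. Competition versus 50 pM [125I]HEAT (final), 0.1 pM–10 μM test compound in half-log steps, in TNE buffer pH 7.4. Membrane protein 0.1 μg (α1a, α1b) or 2.6 μg (α1d); 1 h at 25 °C. Filtration, scintillation counting; Ki = IC50/(1 + [L]/Kd). Ratios are subtype Ki over α1a Ki.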

Structure (SMILES)	Ki [nM]
CC(C)Oc1ccccc1N1CCN(C[C@@H](O)CNC(=O)c2ccc3c(c2)C(=O)N(c2cccc(F)c2)C3=O)CC1	190
CCOc1ccccc1OCCN[C@H](C)Cc1ccc(OC)c(S(N)(=O)=O)c1 [TAMSULOSIN]	0.18
Cc1ccc(N2C(=O)c3ccc(C(=O)NC[C@H](O)CN4CCN(c5ccccc5OC(C)C)CC4)cc3C2=O)cc1	54
COc1ccc(N2C(=O)c3ccc(C(=O)NCCCN4CCN(c5ccccc5OC(C)C)CC4)cc3C2=O)cc1	16
Cc1ccc(N2C(=O)c3ccc(C(=O)NCCCN4CCN(c5ccccc5OC(C)C)CC4)cc3C2=O)cc1	37
CC(C)Oc1ccccc1N1CCN(C[C@@H](O)CNC(=O)c2ccc3c(c2)C(=O)N(c2ccc(N(C)C)cc2)C3=O)CC1	52
CC(C)Oc1ccccc1N1CCN(CCCNC(=O)c2ccc3c(c2)C(=O)N(c2cccc(F)c2)C3=O)CC1	22

biological target: Adrenergic receptors; alpha-1 A & B (Homo sapiens) (UniProt P35348+P35368); assay: Ratio of binding affinity towards Alpha1b to Alpha-1A; format: protein assay; method in brief: as §1

Structure (SMILES)	Ratio
CC(C)Oc1ccccc1N1CCN(C[C@@H](O)CNC(=O)c2ccc3c(c2)C(=O)N(c2cccc(F)c2)C3=O)CC1	> 1960
Cc1ccc(N2C(=O)c3ccc(C(=O)NC[C@H](O)CN4CCN(c5ccccc5OC(C)C)CC4)cc3C2=O)cc1	> 5690
COc1ccc(N2C(=O)c3ccc(C(=O)NCCCN4CCN(c5ccccc5OC(C)C)CC4)cc3C2=O)cc1	3280
Cc1ccc(N2C(=O)c3ccc(C(=O)NCCCN4CCN(c5ccccc5OC(C)C)CC4)cc3C2=O)cc1	> 12500
CC(C)Oc1ccccc1N1CCN(C[C@@H](O)CNC(=O)c2ccc3c(c2)C(=O)N(c2ccc(N(C)C)cc2)C3=O)CC1	> 6060
CC(C)Oc1ccccc1N1CCN(CCCNC(=O)c2ccc3c(c2)C(=O)N(c2cccc(F)c2)C3=O)CC1	1180

biological target: Serotonin 1 (5-HT1) receptor (Rattus norvegicus) (UniProt P28564+P30940+P19327+P28565); assay: Compound at 1 uM was tested for the inhibition of radioligand [3H]5-HT binding to 5-hydroxytryptamine 1 receptor in rat cerebral cortex; format: tissue-based
Method in brief: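 Rat cerebral cortex membranes; [3H]5-HT, 10 min at 37 °C, Tris-HCl/NaCl/EDTA buffer pH 7.4; 10 μM 5-HT for nonspecific binding. Filtered, washed three to four times, scintillation counted. Percent inhibition at 1 μM test compound, in duplicate.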

Structure (SMILES)	inhibition [%]
CC(C)Oc1ccccc1N1CCN(C[C@@H](O)CNC(=O)c2ccc3c(c2)C(=O)N(c2cccc(F)c2)C3=O)CC1	49
CCOc1ccccc1OCCN[C@H](C)Cc1ccc(OC)c(S(N)(=O)=O)c1 [TAMSULOSIN]	62
Cc1ccc(N2C(=O)c3ccc(C(=O)NC[C@H](O)CN4CCN(c5ccccc5OC(C)C)CC4)cc3C2=O)cc1	64
COc1ccc(N2C(=O)c3ccc(C(=O)NCCCN4CCN(c5ccccc5OC(C)C)CC4)cc3C2=O)cc1	90
Cc1ccc(N2C(=O)c3ccc(C(=O)NCCCN4CCN(c5ccccc5OC(C)C)CC4)cc3C2=O)cc1	69
CC(C)Oc1ccccc1N1CCN(C[C@@H](O)CNC(=O)c2ccc3c(c2)C(=O)N(c2ccc(N(C)C)cc2)C3=O)CC1	66
CC(C)Oc1ccccc1N1CCN(CCCNC(=O)c2ccc3c(c2)C(=O)N(c2cccc(F)c2)C3=O)CC1	88

biological target: T2, 5-hydroxytryptamine receptor 1A (Homo sapiens) (UniProt P08908); assay: Compound at 1 uM was tested for the inhibition of radioligand [3H]8-OH-DPAT binding to recombinant human 5-hydroxytryptamine 1A receptor
T2 sequence (whole entry): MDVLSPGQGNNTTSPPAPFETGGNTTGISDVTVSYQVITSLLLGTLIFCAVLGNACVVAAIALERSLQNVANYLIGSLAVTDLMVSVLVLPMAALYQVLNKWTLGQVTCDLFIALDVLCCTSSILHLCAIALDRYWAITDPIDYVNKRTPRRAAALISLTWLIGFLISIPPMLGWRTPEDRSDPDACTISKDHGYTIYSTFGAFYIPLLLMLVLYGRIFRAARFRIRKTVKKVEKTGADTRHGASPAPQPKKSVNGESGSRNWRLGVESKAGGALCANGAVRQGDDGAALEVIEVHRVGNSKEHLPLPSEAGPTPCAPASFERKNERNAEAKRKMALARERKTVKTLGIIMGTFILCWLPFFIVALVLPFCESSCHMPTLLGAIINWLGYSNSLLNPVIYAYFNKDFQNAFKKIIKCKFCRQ

Structure (SMILES)	inhibition [%]
CC(C)Oc1ccccc1N1CCN(C[C@@H](O)CNC(=O)c2ccc3c(c2)C(=O)N(c2cccc(F)c2)C3=O)CC1	98
CCOc1ccccc1OCCN[C@H](C)Cc1ccc(OC)c(S(N)(=O)=O)c1 [TAMSULOSIN]	115
Cc1ccc(N2C(=O)c3ccc(C(=O)NC[C@H](O)CN4CCN(c5ccccc5OC(C)C)CC4)cc3C2=O)cc1	92
COc1ccc(N2C(=O)c3ccc(C(=O)NCCCN4CCN(c5ccccc5OC(C)C)CC4)cc3C2=O)cc1	104
Cc1ccc(N2C(=O)c3ccc(C(=O)NCCCN4CCN(c5ccccc5OC(C)C)CC4)cc3C2=O)cc1	90
CC(C)Oc1ccccc1N1CCN(C[C@@H](O)CNC(=O)c2ccc3c(c2)C(=O)N(c2ccc(N(C)C)cc2)C3=O)CC1	92
CC(C)Oc1ccccc1N1CCN(CCCNC(=O)c2ccc3c(c2)C(=O)N(c2cccc(F)c2)C3=O)CC1	95

biological target: T3, Alpha-2C adrenergic receptor (Homo sapiens) (UniProt P18825); assay: Compound at 1 uM was tested for the inhibition of radioligand [3H]MK-912 binding to recombinant human alpha-2C adrenergic receptor
T3 sequence (whole entry): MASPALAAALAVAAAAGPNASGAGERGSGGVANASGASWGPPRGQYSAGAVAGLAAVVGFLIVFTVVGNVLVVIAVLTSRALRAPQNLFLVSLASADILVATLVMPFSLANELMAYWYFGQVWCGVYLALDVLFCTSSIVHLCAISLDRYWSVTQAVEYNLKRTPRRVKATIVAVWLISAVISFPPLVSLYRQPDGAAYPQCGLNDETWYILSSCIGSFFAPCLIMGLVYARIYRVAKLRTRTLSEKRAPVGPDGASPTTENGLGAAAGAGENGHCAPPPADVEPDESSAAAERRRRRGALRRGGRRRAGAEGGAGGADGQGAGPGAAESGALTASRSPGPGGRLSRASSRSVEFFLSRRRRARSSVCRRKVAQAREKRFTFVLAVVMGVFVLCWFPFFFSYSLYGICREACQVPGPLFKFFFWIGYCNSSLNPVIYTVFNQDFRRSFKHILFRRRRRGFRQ
Method in brief: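 Recombinant human α2a or α2c receptors in CHO cell membranes; [3H]MK912, 60 min at 25 °C in 50 mM Tris-HCl, 150 mM NaCl, 5 mM EDTA, pH 7.4; WB4101 (10 μM) for nonspecific binding. Percent inhibition at 1 μM in duplicate; filtration, scintillation counting.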

Structure (SMILES)	inhibition [%]
CC(C)Oc1ccccc1N1CCN(C[C@@H](O)CNC(=O)c2ccc3c(c2)C(=O)N(c2cccc(F)c2)C3=O)CC1	8
CCOc1ccccc1OCCN[C@H](C)Cc1ccc(OC)c(S(N)(=O)=O)c1 [TAMSULOSIN]	41
Cc1ccc(N2C(=O)c3ccc(C(=O)NC[C@H](O)CN4CCN(c5ccccc5OC(C)C)CC4)cc3C2=O)cc1	14
COc1ccc(N2C(=O)c3ccc(C(=O)NCCCN4CCN(c5ccccc5OC(C)C)CC4)cc3C2=O)cc1	76
Cc1ccc(N2C(=O)c3ccc(C(=O)NCCCN4CCN(c5ccccc5OC(C)C)CC4)cc3C2=O)cc1	83
CC(C)Oc1ccccc1N1CCN(C[C@@H](O)CNC(=O)c2ccc3c(c2)C(=O)N(c2ccc(N(C)C)cc2)C3=O)CC1	11
CC(C)Oc1ccccc1N1CCN(CCCNC(=O)c2ccc3c(c2)C(=O)N(c2cccc(F)c2)C3=O)CC1	86

biological target: T4, Alpha-1B adrenergic receptor (Homo sapiens, UniProt P35368); assay: Binding affinity towards cloned human alpha-1B adrenergic receptor was determined using [125]-HEAT as radioligand; method in brief: as §1
T4 sequence (P35368 whole entry): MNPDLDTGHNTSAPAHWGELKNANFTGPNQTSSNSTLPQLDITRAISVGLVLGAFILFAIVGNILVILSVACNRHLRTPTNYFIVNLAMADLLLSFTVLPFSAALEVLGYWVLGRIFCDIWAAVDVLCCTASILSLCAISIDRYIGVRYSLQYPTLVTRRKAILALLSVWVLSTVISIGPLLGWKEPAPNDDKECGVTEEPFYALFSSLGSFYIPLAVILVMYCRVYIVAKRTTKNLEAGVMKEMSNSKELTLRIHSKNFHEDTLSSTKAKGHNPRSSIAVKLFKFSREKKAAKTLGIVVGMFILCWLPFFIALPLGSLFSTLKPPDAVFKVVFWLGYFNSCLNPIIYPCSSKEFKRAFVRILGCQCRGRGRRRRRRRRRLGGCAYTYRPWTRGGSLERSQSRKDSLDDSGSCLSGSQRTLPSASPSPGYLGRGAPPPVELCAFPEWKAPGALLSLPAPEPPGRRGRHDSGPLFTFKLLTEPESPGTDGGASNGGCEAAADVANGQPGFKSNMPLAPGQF

Structure (SMILES)	Ki [nM]
CC(C)Oc1ccccc1N1CCN(C[C@@H](O)CNC(=O)c2ccc3c(c2)C(=O)N(c2cccc(F)c2)C3=O)CC1	> 2000
CCOc1ccccc1OCCN[C@H](C)Cc1ccc(OC)c(S(N)(=O)=O)c1 [TAMSULOSIN]	1.92
Cc1ccc(N2C(=O)c3ccc(C(=O)NC[C@H](O)CN4CCN(c5ccccc5OC(C)C)CC4)cc3C2=O)cc1	> 1650
COc1ccc(N2C(=O)c3ccc(C(=O)NCCCN4CCN(c5ccccc5OC(C)C)CC4)cc3C2=O)cc1	361
Cc1ccc(N2C(=O)c3ccc(C(=O)NCCCN4CCN(c5ccccc5OC(C)C)CC4)cc3C2=O)cc1	> 2000
CC(C)Oc1ccccc1N1CCN(C[C@@H](O)CNC(=O)c2ccc3c(c2)C(=O)N(c2ccc(N(C)C)cc2)C3=O)CC1	> 2000
CC(C)Oc1ccccc1N1CCN(CCCNC(=O)c2ccc3c(c2)C(=O)N(c2cccc(F)c2)C3=O)CC1	482

biological target: D(2) dopamine receptor (Homo sapiens, UniProt P14416); assay: Compound at 1 uM was tested for the inhibition of radioligand [3H]spiperone binding to recombinant human Dopamine receptor D2S
Sequence (P14416 whole entry): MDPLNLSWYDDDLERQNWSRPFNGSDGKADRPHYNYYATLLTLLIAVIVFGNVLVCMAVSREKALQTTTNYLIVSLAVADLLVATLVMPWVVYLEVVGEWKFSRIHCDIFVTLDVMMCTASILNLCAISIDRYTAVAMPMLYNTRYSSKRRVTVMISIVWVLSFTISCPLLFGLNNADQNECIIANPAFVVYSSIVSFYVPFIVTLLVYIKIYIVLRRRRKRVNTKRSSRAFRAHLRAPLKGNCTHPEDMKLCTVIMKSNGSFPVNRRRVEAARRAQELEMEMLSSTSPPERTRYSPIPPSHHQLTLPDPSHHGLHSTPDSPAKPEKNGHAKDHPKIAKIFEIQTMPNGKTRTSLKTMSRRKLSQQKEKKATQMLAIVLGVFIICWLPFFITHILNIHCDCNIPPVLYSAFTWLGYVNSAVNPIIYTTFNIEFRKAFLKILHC
Method in brief: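 Human D2S in CHO membranes; [3H]spiperone, 37 °C for 120 min in 50 mM Tris-HCl, 150 mM NaCl, 5 mM EDTA, pH 7.4; 10 μM haloperidol for nonspecific binding. Percent inhibition at 1 μM, duplicate; filtration, scintillation counting.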

Structure (SMILES)	inhibition [%]
CC(C)Oc1ccccc1N1CCN(C[C@@H](O)CNC(=O)c2ccc3c(c2)C(=O)N(c2cccc(F)c2)C3=O)CC1	51
CCOc1ccccc1OCCN[C@H](C)Cc1ccc(OC)c(S(N)(=O)=O)c1 [TAMSULOSIN]	73
Cc1ccc(N2C(=O)c3ccc(C(=O)NC[C@H](O)CN4CCN(c5ccccc5OC(C)C)CC4)cc3C2=O)cc1	70
COc1ccc(N2C(=O)c3ccc(C(=O)NCCCN4CCN(c5ccccc5OC(C)C)CC4)cc3C2=O)cc1	87
Cc1ccc(N2C(=O)c3ccc(C(=O)NCCCN4CCN(c5ccccc5OC(C)C)CC4)cc3C2=O)cc1	94
CC(C)Oc1ccccc1N1CCN(C[C@@H](O)CNC(=O)c2ccc3c(c2)C(=O)N(c2ccc(N(C)C)cc2)C3=O)CC1	71
CC(C)Oc1ccccc1N1CCN(CCCNC(=O)c2ccc3c(c2)C(=O)N(c2cccc(F)c2)C3=O)CC1	90
